In test [1] the test system is B16. Kind of test: Antitumor activity against B16 tumor ascite cells implanted ip in BDF1 mice was determined at a dose of 1.6-2 mg/kg. It is filed as functional, organism-based. Particulars: Mus musculus.
Test [2] concerns L1210. Kind of test: Antitumor activity against 10E6 L1210 ascites cells implanted ip in CDF1 mice was determined after a dose of 6-10 mg/kg. Particulars: Mus musculus. The test is classed as functional, organism-based. An outline of the steps:
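CDF1 mice implanted with 1 × 10⁶ L1210 ascites cells ip. Complexes were suspended in 0.9% NaCl with a drop of Tween 80 and given ip on day 1 after tumor inoculation. Groups were five treated mice and 10 leukemic controls. Mice were observed daily. Activity is % T/C: median survival time of treated ÷ untreated controls × 100.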

As a reminder, the T/C is the result in the treated group divided by that in the control group, in per cent. Take CISPLATIN: the T/C in test [1] was found to be 167%; in test [2], 150%.

The record behind these values is ChEMBL document CHEMBL1123722, “Comparative antitumor studies on platinum(II) and platinum(IV) complexes containing 1,2-diaminocyclohexane” (J Med Chem, 1987).
